# Laboratory results from ChEMBL document CHEMBL3272272, “Photoaffinity labeling of the angiotensin II receptor. 1. Synthesis and biological activities of the labeling peptides” (J Med Chem, 1978).
# Non-standard residues stand in square brackets, D forms with d. Residues, ends and D or L forms follow the SMILES beside them. Phe(4-NO2) = N[C@@H](Cc1ccc([N+](=O)[O-])cc1)C(=O)O; Phe(3,5-I2,4-NH2) = Nc1c(I)cc(C[C@H](N)C(=O)O)cc1I; Phe(4-N3) = [N-]=[N+]=Nc1ccc(C[C@H](N)C(=O)O)cc1; Phe(4-N2+) = N#[N+]c1ccc(C[C@H](N)C(=O)O)cc1; Phe(4-NH2) = Nc1ccc(C[C@H](N)C(=O)O)cc1; Sar = CNCC(=O)O
# How the values were obtained:
# Oryctolagus cuniculus [1] = organism: Oryctolagus cuniculus; assay: Relative binding affinity at rabbit angiotensin […] receptor in aorta strips under exclusion of long wavelength UV light relative to control; assay type: tissue-based
# Oryctolagus cuniculus [2] = organism: Oryctolagus cuniculus; assay: Agonist activity at rabbit angiotensin […] receptor in aorta strips assessed as peptide concentration required to produce 50% maximal response under exclusion of long wavelength UV light
# Outline: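 Rabbit aorta contractile bioassay. […]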
# Oryctolagus cuniculus [3] = organism: Oryctolagus cuniculus; assay: Intrinsic activity at rabbit angiotensin […] receptor in aorta strips under exclusion of long wavelength UV light; assay type: tissue-based
# Outline: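 Intrinsic activity (αE) was determined with the rabbit aorta bioassay.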
# [4] = Antagonist activity at rabbit angiotensin […] receptor in aorta strips under exclusion of long wavelength UV light; assay type: tissue-based; settings: Oryctolagus cuniculus, read-out: pA2 (converted)
Structure (SMILES),RBA (Oryctolagus cuniculus [1]) [%],pD2 (Oryctolagus cuniculus [2]),Intrinsic activity (Oryctolagus cuniculus [3]),Kb [4] [nM]
"CNCC(=O)N[C@@H](CCCNC(=N)N)C(=O)N[C@H](C(=O)N[C@@H](Cc1cc(I)c(N)c(I)c1)C(=O)N[C@H](C(=O)N[C@@H](Cc1cnc[nH]1)C(=O)N1CCC[C@H]1C(=O)N[C@@H](Cc1ccccc1)C(=O)O)C(C)C)C(C)C (H-[Sar]RV[Phe(3,5-I2,4-NH2)]VHPF-OH)",2.7,7.68,1,
CNCC(=O)N[C@@H](CCCNC(=N)N)C(=O)N[C@H](C(=O)N[C@@H](Cc1ccc([N+]#N)cc1)C(=O)N[C@H](C(=O)N[C@@H](Cc1cnc[nH]1)C(=O)N1CCC[C@H]1C(=O)N[C@@H](Cc1ccccc1)C(=O)O)C(C)C)C(C)C (H-[Sar]RV[Phe(4-N2+)]VHPF-OH),0.66,7.05,1,
CNCC(=O)N[C@@H](CCCNC(=N)N)C(=O)N[C@H](C(=O)N[C@@H](Cc1ccc(N)cc1)C(=O)N[C@H](C(=O)N[C@@H](Cc1cnc[nH]1)C(=O)N1CCC[C@H]1C(=O)N[C@@H](Cc1ccc(N)cc1)C(=O)O)C(C)C)C(C)C (H-[Sar]RV[Phe(4-NH2)]VHP[Phe(4-NH2)]-OH),8.7,8.17,1,
CNCC(=O)N[C@@H](CCCNC(=N)N)C(=O)N[C@H](C(=O)N[C@@H](Cc1ccc(O)cc1)C(=O)N[C@H](C(=O)N[C@@H](Cc1cnc[nH]1)C(=O)N1CCC[C@H]1C(=O)N[C@@H](Cc1ccc([N+]#N)cc1)C(=O)O)C(C)C)C(C)C,13,8.33,1,
CNCC(=O)N[C@@H](CCCNC(=N)N)C(=O)N[C@H](C(=O)N[C@@H](Cc1ccc(N=[N+]=[N-])cc1)C(=O)N[C@H](C(=O)N[C@@H](Cc1cnc[nH]1)C(=O)N1CCC[C@H]1C(=O)N[C@@H](Cc1ccc(N=[N+]=[N-])cc1)C(=O)O)C(C)C)C(C)C (H-[Sar]RV[Phe(4-N3)]VHP[Phe(4-N3)]-OH),0.07,6.12,0.8,
CNCC(=O)N[C@@H](CCCNC(=N)N)C(=O)N[C@H](C(=O)N[C@@H](Cc1ccc([N+](=O)[O-])cc1)C(=O)N[C@H](C(=O)N[C@@H](Cc1cnc[nH]1)C(=O)N1CCC[C@H]1C(=O)N[C@@H](Cc1ccc([N+](=O)[O-])cc1)C(=O)O)C(C)C)C(C)C (H-[Sar]RV[Phe(4-NO2)]VHP[Phe(4-NO2)]-OH),0.06,6.02,0.5,759
CNCC(=O)N[C@@H](CCCNC(=N)N)C(=O)N[C@H](C(=O)N[C@@H](Cc1ccc(O)cc1)C(=O)N[C@H](C(=O)N[C@@H](Cc1cnc[nH]1)C(=O)N1CCC[C@H]1C(=O)N[C@@H](Cc1cc(I)c(N)c(I)c1)C(=O)O)C(C)C)C(C)C,118,,0,0.501
CNCC(=O)N[C@@H](CCCNC(=N)N)C(=O)N[C@H](C(=O)N[C@@H](Cc1ccc([N+]#N)cc1)C(=O)N[C@H](C(=O)N[C@@H](Cc1cnc[nH]1)C(=O)N1CCC[C@H]1C(=O)N[C@@H](Cc1ccc([N+]#N)cc1)C(=O)O)C(C)C)C(C)C (H-[Sar]RV[Phe(4-N2+)]VHP[Phe(4-N2+)]-OH),1.3,7.36,1,
CNCC(=O)N[C@@H](CCCNC(=N)N)C(=O)N[C@H](C(=O)N[C@@H](Cc1ccc(O)cc1)C(=O)N[C@H](C(=O)N[C@@H](Cc1cnc[nH]1)C(=O)N1CCC[C@H]1C(=O)N[C@@H](Cc1ccc(N=[N+]=[N-])cc1)C(=O)O)C(C)C)C(C)C,31,8.72,1,
CNCC(=O)N[C@@H](CCCNC(=N)N)C(=O)N[C@H](C(=O)N[C@@H](Cc1ccc(O)cc1)C(=O)N[C@H](C(=O)N[C@@H](Cc1cnc[nH]1)C(=O)N1CCC[C@H]1C(=O)N[C@@H](Cc1ccc([N+](=O)[O-])cc1)C(=O)O)C(C)C)C(C)C,69,9.07,0.46,0.372
CNCC(=O)N[C@@H](CCCNC(=N)N)C(=O)N[C@H](C(=O)N[C@@H](Cc1ccc(N=[N+]=[N-])cc1)C(=O)N[C@H](C(=O)N[C@@H](Cc1cnc[nH]1)C(=O)N1CCC[C@H]1C(=O)N[C@@H](Cc1ccccc1)C(=O)O)C(C)C)C(C)C (H-[Sar]RV[Phe(4-N3)]VHPF-OH),0.26,6.65,0.75,
CNCC(=O)N[C@@H](CCCNC(=N)N)C(=O)N[C@H](C(=O)N[C@@H](Cc1ccc(N)cc1)C(=O)N[C@H](C(=O)N[C@@H](Cc1cnc[nH]1)C(=O)N1CCC[C@H]1C(=O)N[C@@H](Cc1ccccc1)C(=O)O)C(C)C)C(C)C (H-[Sar]RV[Phe(4-NH2)]VHPF-OH),15,8.41,1,
CNCC(=O)N[C@@H](CCCNC(=N)N)C(=O)N[C@H](C(=O)N[C@@H](Cc1ccc(O)cc1)C(=O)N[C@H](C(=O)N[C@@H](Cc1cnc[nH]1)C(=O)N1CCC[C@H]1C(=O)N[C@@H](Cc1ccccc1)C(=O)O)C(C)C)C(C)C (H-[Sar]RVYVHPF-OH),,9.23,1,
CNCC(=O)N[C@@H](CCCNC(=N)N)C(=O)N[C@H](C(=O)N[C@@H](Cc1ccc(O)cc1)C(=O)N[C@H](C(=O)N[C@@H](Cc1cnc[nH]1)C(=O)N1CCC[C@H]1C(=O)N[C@@H](Cc1ccc(N)cc1)C(=O)O)C(C)C)C(C)C,37,8.8,1,
CNCC(=O)N[C@@H](CCCNC(=N)N)C(=O)N[C@H](C(=O)N[C@@H](Cc1ccc([N+](=O)[O-])cc1)C(=O)N[C@H](C(=O)N[C@@H](Cc1cnc[nH]1)C(=O)N1CCC[C@H]1C(=O)N[C@@H](Cc1ccccc1)C(=O)O)C(C)C)C(C)C (H-[Sar]RV[Phe(4-NO2)]VHPF-OH),0,,0,
